ChEMBL document CHEMBL3272325, “Structure-activity relationships of dimeric Catharanthus alkaloids. 1. Deacetylvinblastine amide (vindesine) sulfate” (J Med Chem, 1978)
Activity calls are given as the source filed them. The calls are words filed in the database; no cut-off is given here.

Columns and labels:
B16 [1] = experiment: Antitumor activity against mouse B16 cells allografted in B6D2F1 mouse assessed as mean survival time at 0.60 mg/kg/day, ip administered on day 1, 5 and 9 (reference value: 20.0 days); assay type: functional; conditions: route intraperitoneal
Procedure, shortened: (§1)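 Male B6D2F1 mice implanted ip on day 0 with 0.25 mL of a 20% (w/v) B16 melanoma brei. Alkaloid sulfate salts given ip on days 1, 5, 9 or on days 5, 9, 13, groups of 10, against 30 untreated controls. Read-outs: median survival time with range of individual deaths, and percent increase in life span, with survivors counted on day 56.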

B16 [2] = experiment: Antitumor activity against mouse B16 cells allografted in B6D2F1 mouse assessed as mean survival time at 1 mg/kg/day, ip administered on day 1, 5 and 9 (reference value: 20.0 days); assay type: functional; conditions: route intraperitoneal; procedure, shortened: as §1
B16 [3] = experiment: Antitumor activity against mouse B16 cells allografted in B6D2F1 mouse assessed as mean survival time at 1.67 mg/kg/day, ip administered on day 1, 5 and 9 (reference value: 20.0 days); assay type: functional; conditions: route intraperitoneal; procedure, shortened: as §1
P388 [4] = experiment: Antitumor activity against mouse P388 cells allografted in mouse assessed as increase in life span at 0.33 mg/kg/day, ip administered from day 1 to day 9 relative to untreated control; assay type: functional; conditions: route intraperitoneal
Procedure, shortened: (§2)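 P388 ascites implanted ip in mice, 10 animals per group. Sulfate salts given ip either daily on days 1-9 or as a single dose on day 1. Median life span was calculated using all deaths and survivors. Percent increase in life span was taken over untreated controls. The highest nontoxic dose was noted.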

P388 [5] = experiment: Antitumor activity against mouse P388 cells allografted in mouse assessed as increase in life span at 0.22 mg/kg/day, ip administered from day 1 to day 9 relative to untreated control; assay type: functional; conditions: route intraperitoneal; procedure, shortened: as §2
P388 [6] = experiment: Antitumor activity against mouse P388 cells allografted in mouse assessed as increase in life span at 4 mg/kg/day, ip after 1 day; assay type: functional; conditions: 24 h, route intraperitoneal; procedure, shortened: as §2
P388 [7] = experiment: Antitumor activity against mouse P388 cells allografted in mouse assessed as increase in life span at 2.7 mg/kg/day, ip after 1 day; assay type: functional; conditions: 24 h, route intraperitoneal; procedure, shortened: as §2
P388 [8] = experiment: Antitumor activity against mouse P388 cells allografted in mouse assessed as increase in life span at 1.8 mg/kg/day, ip after 1 day; assay type: functional; conditions: 24 h, route intraperitoneal; procedure, shortened: as §2
P388 [9] = experiment: Antitumor activity against mouse P388 cells allografted in mouse assessed as increase in life span at 1.2 mg/kg/day, ip after 1 day; assay type: functional; conditions: 24 h, route intraperitoneal; procedure, shortened: as §2
[10] = Toxicity in ip dosed mouse allografted with mouse p388 cells administered from day 1 to day 9; assay type: organism-based; conditions: in vivo, read-out: MNTD; procedure, shortened: as §2
[11] = Toxicity in ip dosed mouse allografted with mouse p388 cells after 1 day; assay type: organism-based; conditions: in vivo, read-out: MNTD; procedure, shortened: as §2
B16 [12] = experiment: Antitumor activity against mouse B16 cells allografted in B6D2F1 mouse assessed as mean survival time at 0.36 mg/kg/day, ip administered on day 1, 5 and 9 (reference value: 20.0 days); assay type: functional; conditions: route intraperitoneal; procedure, shortened: as §1
B16 [13] = experiment: Antitumor activity against mouse B16 cells allografted in B6D2F1 mouse assessed as mean survival time at 0.216 mg/kg/day, ip administered on day 1, 5 and 9 (reference value: 20.0 days); assay type: functional; conditions: route intraperitoneal; procedure, shortened: as §1
B16 [14] = experiment: Antitumor activity against mouse B16 cells allografted in B6D2F1 mouse assessed as increase in life span at 1.67 mg/kg/day, ip administered on day 1, 5 and 9 measured for 56 days relative to untreated control; assay type: functional; conditions: route intraperitoneal; procedure, shortened: as §1
B16 [15] = experiment: Antitumor activity against mouse B16 cells allografted in B6D2F1 mouse assessed as increase in life span at 1 mg/kg/day, ip administered on day 1, 5 and 9 measured for 56 days relative to untreated control; assay type: functional; conditions: route intraperitoneal; procedure, shortened: as §1
B16 [16] = experiment: Antitumor activity against mouse B16 cells allografted in B6D2F1 mouse assessed as increase in life span at 0.60 mg/kg/day, ip administered on day 1, 5 and 9 measured for 56 days relative to untreated control; assay type: functional; conditions: route intraperitoneal; procedure, shortened: as §1
B16 [17] = experiment: Antitumor activity against mouse B16 cells allografted in B6D2F1 mouse assessed as increase in life span at 0.36 mg/kg/day, ip administered on day 1, 5 and 9 measured for 56 days relative to untreated control; assay type: functional; conditions: route intraperitoneal; procedure, shortened: as §1
B16 [18] = experiment: Antitumor activity against mouse B16 cells allografted in B6D2F1 mouse assessed as increase in life span at 0.216 mg/kg/day, ip administered on day 1, 5 and 9 measured for 56 days relative to untreated control; assay type: functional; conditions: route intraperitoneal; procedure, shortened: as §1
B16 [19] = experiment: Antitumor activity against mouse B16 cells allografted in B6D2F1 mouse assessed as mean survival time at 1.67 mg/kg/day, ip administered on day 5, 9 and 13 (reference value: 20.0 days); assay type: functional; conditions: route intraperitoneal; procedure, shortened: as §1
B16 [20] = experiment: Antitumor activity against mouse B16 cells allografted in B6D2F1 mouse assessed as mean survival time at 1 mg/kg/day, ip administered on day 5, 9 and 13 (reference value: 20.0 days); assay type: functional; conditions: route intraperitoneal; procedure, shortened: as §1
B16 [21] = experiment: Antitumor activity against mouse B16 cells allografted in B6D2F1 mouse assessed as mean survival time at 0.60 mg/kg/day, ip administered on day 5, 9 and 13 (reference value: 20.0 days); assay type: functional; conditions: route intraperitoneal; procedure, shortened: as §1
B16 [22] = experiment: Antitumor activity against mouse B16 cells allografted in B6D2F1 mouse assessed as mean survival time at 0.36 mg/kg/day, ip administered on day 5, 9 and 13 (reference value: 20.0 days); assay type: functional; conditions: route intraperitoneal; procedure, shortened: as §1
B16 [23] = experiment: Antitumor activity against mouse B16 cells allografted in B6D2F1 mouse assessed as mean survival time at 0.216 mg/kg/day, ip administered on day 5, 9 and 13 (reference value: 20.0 days); assay type: functional; conditions: route intraperitoneal; procedure, shortened: as §1
B16 [24] = experiment: Antitumor activity against mouse B16 cells allografted in B6D2F1 mouse assessed as increase in life span at 1.67 mg/kg/day, ip administered on day 5, 9 and 13 measured for 56 days relative to untreated control; assay type: functional; conditions: route intraperitoneal; procedure, shortened: as §1
[25] = Antitumor activity against mouse Ridgeway osteogenic sarcoma cells allografted in mouse at 0.1 to 0.2 mg/kg/day, ip; assay type: functional; conditions: route intraperitoneal
Procedure, shortened: (§3)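 Sulfate salts given ip on days 1-9 against ROS and GLS in mice; tumor growth scored as percent inhibition versus controls (+++ = 75-100%, ++ = 50-75%, ± = under 25%).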

[26] = Antitumor activity against mouse Gardner lymphosarcoma cell allografted in mouse at 0.1 to 0.2 mg/kg/day, ip; assay type: functional; conditions: route intraperitoneal; procedure, shortened: as §3
[27] = Acute toxicity in ip dosed mouse; assay type: organism-based; conditions: in vivo
P388 [28] = experiment: Antitumor activity against mouse P388 cells allografted in mouse assessed as survival at 1.8 mg/kg/day after 1 day; assay type: functional, organism-based
Procedure, shortened: (§4)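 P388 ascites implanted ip in mice; sulfate salts dosed either daily or as a single dose on day 1, 10 animals per group. Survivors per total were recorded, median life span was calculated using all deaths and survivors, and percent increase of life span was reported.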

[29] = Antitumor activity against mouse P1534(J) cells allografted in mouse assessed as tumor growth inhibition at 0.25 mg/kg/day, ip administered from day 1 to day 9 relative to unreated control; assay type: functional; conditions: P1534J, route intraperitoneal, read-out: TGI
Procedure, shortened: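 P1534(J) leukemia implanted subcutaneously in mice; sulfate salts given ip on days 1-9. Read-out is percent inhibition of tumor growth versus untreated controls.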

[30] = Toxicity in ip dosed mouse allografted with mouse P1534(J) cells administered from day 1 to day 9; assay type: organism-based; conditions: in vivo, read-out: MNTD
Procedure, shortened: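 P1534(J) leukemia implanted subcutaneously in mice. Sulfate salts given ip daily on days 1-9. Read-out was percent inhibition of tumor growth relative to untreated controls. The highest nontoxic dose was recorded.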

P388 [31] = experiment: Antitumor activity against mouse P388 cells allografted in mouse assessed as survival at 1.2 mg/kg/day after 1 day; assay type: functional, organism-based; procedure, shortened: as §4
B16 [32] = experiment: Antitumor activity against mouse B16 cells allografted in B6D2F1 mouse assessed as increase in life span at 1 mg/kg/day, ip administered on day 5, 9 and 13 measured for 56 days relative to untreated control; assay type: functional; conditions: route intraperitoneal; procedure, shortened: as §1
B16 [33] = experiment: Antitumor activity against mouse B16 cells allografted in B6D2F1 mouse assessed as increase in life span at 0.60 mg/kg/day, ip administered on day 5, 9 and 13 measured for 56 days relative to untreated control; assay type: functional; conditions: route intraperitoneal; procedure, shortened: as §1
B16 [34] = experiment: Antitumor activity against mouse B16 cells allografted in B6D2F1 mouse assessed as increase in life span at 0.36 mg/kg/day, ip administered on day 5, 9 and 13 measured for 56 days relative to untreated control; assay type: functional; conditions: route intraperitoneal; procedure, shortened: as §1
B16 [35] = experiment: Antitumor activity against mouse B16 cells allografted in B6D2F1 mouse assessed as increase in life span at 0.216 mg/kg/day, ip administered on day 5, 9 and 13 measured for 56 days relative to untreated control; assay type: functional; conditions: route intraperitoneal; procedure, shortened: as §1
[36] = Acute toxicity in rat; assay type: organism-based; conditions: in vivo
Gallus gallus = experiment: Neurotoxicity in iv dosed chicken assessed as neuromuscular disturbance by measuring loss of balance; assay type: organism-based; conditions: in vivo
Rhesus monkey [37] = experiment: Neurotoxicity in iv dosed monkey assessed as peripheral neuropathy; assay type: toxicity, organism-based, Macaca mulatta; conditions: in vivo
P388 [38] = experiment: Antitumor activity against mouse P388 cells allografted in mouse assessed as survival at 0.22 mg/kg/day administered from day 1 to day 9; assay type: functional, organism-based; procedure, shortened: as §4
Rhesus monkey [39] = experiment: Neurotoxicity in iv dosed monkey assessed as peripheral neuropathy; conditions: in vivo

CC[C@]1(O)C[C@H]2CN(CCc3c([nH]c4ccccc34)[C@@](C(=O)OC)(c3cc4c(cc3OC)N(C=O)[C@H]3[C@@](O)(C(=O)OC)[C@H](OC(C)=O)[C@]5(CC)C=CCN6CC[C@]43[C@@H]65)C2)C1.O=S(=O)(O)O [VINCRISTINE SULFATE]
MST (B16 [1]): 30.5 days
MST (B16 [2]): 32.5 days
MST (B16 [3]): 35 days
ILS at 0.33 mg/kg/day (P388 [4]): 181%
ILS at 0.22 mg/kg/day (P388 [5]): 131%
ILS at 4 mg/kg/day (P388 [6]): 118%
ILS at 2.7 mg/kg/day (P388 [7]): 100%
ILS at 1.8 mg/kg/day (P388 [8]): 81%
ILS at 1.2 mg/kg/day (P388 [9]): 68%
MTD [10]: 0.33 mg/kg/day
MTD at 24 h [11]: 4 mg/kg/day
MST (B16 [12]): 26 days
MST (B16 [13]): 24 days
ILS at 1.67 mg/kg/day (B16 [14]): 75%
ILS at 1 mg/kg/day (B16 [15]): 62%
ILS at 0.6 mg/kg/day (B16 [16]): 52%
ILS at 0.36 mg/kg/day (B16 [17]): 30%
ILS at 0.216 mg/kg/day (B16 [18]): 20%
MST (B16 [19]): 26 days
MST (B16 [20]): 29.5 days
MST (B16 [21]): 24.5 days
MST (B16 [22]): 24 days
MST (B16 [23]): 24.5 days
ILS at 1.67 mg/kg/day (B16 [24]): 30%
TGI [25]: 75%
TGI [26]: 75%
LD50 [27]: 2.1 mg/kg
Activity (P388 [28]): inactive
inhibition in vivo at 0.25 mg/kg/day [29]: 77%
MTD [30]: 0.25 mg/kg/day
Activity (P388 [31]): inactive
ILS at 1 mg/kg/day (B16 [32]): 48%
ILS at 0.6 mg/kg/day (B16 [33]): 22%
ILS at 0.36 mg/kg/day (B16 [34]): 20%
ILS at 0.216 mg/kg/day (B16 [35]): 22%
LD50 [36]: 1 mg/kg
Activity (Gallus gallus): Toxic
Activity (Rhesus monkey [37]): Toxic
Activity (P388 [38]): inactive
Activity (Rhesus monkey [39]): Toxic
